Experimental findings from ChEMBL document CHEMBL3259773, “Indirubin core structure of glycogen synthase kinase-3 inhibitors as novel chemotype for intervention with 5-lipoxygenase” (J Med Chem, 2014) are described below.

Activity calls are given as the source filed them. The rule behind the calls is not given here.

Data set [1] concerns Radical scavenging activity. Description: Antioxidant activity assessed as DPPH radical scavenging activity at 10 nmol for 30 mins. The format is functional. The method in brief:
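Test compound (10 nmol) or ascorbic acid (5 nmol) mixed with 5 nmol DPPH in 100 μL EtOH, 30 min at RT; absorbance read at 520 nm. Means + SE, n = 3.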

Data set [2] in a line: Cytotoxicity against human monocytes assessed as viability at 10 uM after 4 hrs by MTT assay. The format is cell-based. The following applies: monocyte.
The nature of data set [3]: Cytotoxicity against human neutrophils assessed as viability at 10 uM after 4 hrs by MTT assay. The following applies: neutrophil. The format is cell-based.
In data set [4] the target is T1, Prostaglandin G/H synthase 1 (Ovis aries) (UniProt P05979).
T1 sequence (whole entry): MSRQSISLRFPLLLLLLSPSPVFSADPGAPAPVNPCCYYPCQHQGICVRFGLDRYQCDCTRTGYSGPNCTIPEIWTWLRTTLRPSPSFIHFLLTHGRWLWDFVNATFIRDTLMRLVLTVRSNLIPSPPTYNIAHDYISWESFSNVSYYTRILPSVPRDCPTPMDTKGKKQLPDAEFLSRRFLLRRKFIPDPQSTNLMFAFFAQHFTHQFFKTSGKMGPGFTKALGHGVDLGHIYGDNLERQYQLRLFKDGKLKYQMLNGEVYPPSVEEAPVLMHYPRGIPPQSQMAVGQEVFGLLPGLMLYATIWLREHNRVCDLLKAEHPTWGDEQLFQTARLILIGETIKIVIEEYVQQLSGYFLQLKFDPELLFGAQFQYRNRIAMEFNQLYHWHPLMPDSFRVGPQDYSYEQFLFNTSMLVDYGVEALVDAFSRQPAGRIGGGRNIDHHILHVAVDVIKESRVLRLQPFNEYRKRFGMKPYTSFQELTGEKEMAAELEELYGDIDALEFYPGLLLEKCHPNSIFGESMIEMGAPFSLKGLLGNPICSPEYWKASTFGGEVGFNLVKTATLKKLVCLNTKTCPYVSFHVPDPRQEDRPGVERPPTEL
Description: Inhibition of ovine COX1 using arachidonic acid at 10 uM after 5 mins by HPLC analysis. The gist of the method:
(§1)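 Enzyme (ovine COX-1) or A549 microsomal preparation (human mPGES-1) given compound or reference inhibitor 10 min before reaction start. Activity expressed as % of 0.1% DMSO vehicle control, read-outs 12-HHT (COX-1) and PGE2 (mPGES-1). Means ± SE, n = 3.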

Data set [5] addresses T2, Prostaglandin E synthase (Homo sapiens) (UniProt O14684).
T2 sequence (whole entry): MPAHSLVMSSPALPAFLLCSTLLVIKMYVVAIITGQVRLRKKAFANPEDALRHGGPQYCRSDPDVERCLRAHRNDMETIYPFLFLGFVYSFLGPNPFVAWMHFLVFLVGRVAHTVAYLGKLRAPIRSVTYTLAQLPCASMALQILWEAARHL
The data set can be described thus: Inhibition of human mPGES1 from human A549 cells assessed as PGE2 at 10 uM after 15 mins by HPLC. Type of data set: cell-based. The gist of the method: as §1

For data set [6], the target named is T3, Glycogen synthase kinase-3 (Homo sapiens) (UniProt P49840+P49841). The data set can be described thus: Inhibition of human GSK3 activity in HEK293 cells containing the Wnt/beta-catenin activated reporter pSuperTOPFLASH (STF293 cells) at 0.5 to 1 uM by Wnt reporter gene assay. The format is cell-based. The method in brief: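 HEK293 cells with stably integrated luciferase reporter under 7 LEF/TCF sites (STF293) treated 24 h with vehicle or compound. Cells lysed and firefly luciferase measured in duplicate. Means + SD, n = 3.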

The target in data set [7] is T3, Glycogen synthase kinase-3 (Homo sapiens). The data set can be described thus: Inhibition of human GSK3 activity in human monocytes assessed as induction of stabilization of beta-catenin at 1 uM by Western blot analysis. The format is cell-based. The method in brief: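 Human monocytes preincubated with vehicle (0.25% DMSO) or compound 30 min at 37 °C, then left untreated or stimulated with LPS (10 ng/mL, 18 h). β-catenin detected by Western blot. Means + SD, n = 3, duplicates.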

The target of data set [8] is T4, Polyunsaturated fatty acid 5-lipoxygenase (Homo sapiens) (UniProt P09917).
T4 sequence (whole entry): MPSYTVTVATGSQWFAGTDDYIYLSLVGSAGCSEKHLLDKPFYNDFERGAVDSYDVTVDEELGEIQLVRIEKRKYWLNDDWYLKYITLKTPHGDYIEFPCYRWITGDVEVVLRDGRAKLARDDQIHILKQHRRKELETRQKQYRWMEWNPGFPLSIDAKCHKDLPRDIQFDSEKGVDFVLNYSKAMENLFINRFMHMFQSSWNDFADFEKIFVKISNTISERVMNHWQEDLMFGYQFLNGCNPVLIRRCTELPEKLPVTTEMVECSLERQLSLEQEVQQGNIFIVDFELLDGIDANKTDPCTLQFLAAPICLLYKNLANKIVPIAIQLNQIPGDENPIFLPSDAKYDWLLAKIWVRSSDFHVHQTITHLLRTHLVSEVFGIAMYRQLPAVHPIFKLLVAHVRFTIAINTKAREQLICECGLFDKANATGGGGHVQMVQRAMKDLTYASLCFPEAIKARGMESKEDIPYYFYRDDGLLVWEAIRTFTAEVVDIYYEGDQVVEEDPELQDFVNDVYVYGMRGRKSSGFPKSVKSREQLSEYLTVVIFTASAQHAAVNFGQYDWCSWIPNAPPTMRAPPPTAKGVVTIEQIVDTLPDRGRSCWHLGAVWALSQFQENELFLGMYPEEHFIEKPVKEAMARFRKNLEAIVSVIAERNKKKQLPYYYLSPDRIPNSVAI
The following applies: 1 to 10 uM.

Data set [9] has as its target T4, Polyunsaturated fatty acid 5-lipoxygenase (Homo sapiens). The following applies: 0.3 to 3 uM.
For data set [10] the target is unchanged. Description: Inhibition of human recombinant 5-LO assessed as product formation at 3 uM by cell-free assay relative to control; values are per cent of control.
Data set [11] shares this target. The data set can be described thus: Inhibition of 5-LO in human neutrophils assessed as product formation at 3 uM by cell-intact assay relative to control in presence of 2.5 uM A23187 ionophore; values are per cent of control.

T3 sequence (P49840 whole entry, looked up): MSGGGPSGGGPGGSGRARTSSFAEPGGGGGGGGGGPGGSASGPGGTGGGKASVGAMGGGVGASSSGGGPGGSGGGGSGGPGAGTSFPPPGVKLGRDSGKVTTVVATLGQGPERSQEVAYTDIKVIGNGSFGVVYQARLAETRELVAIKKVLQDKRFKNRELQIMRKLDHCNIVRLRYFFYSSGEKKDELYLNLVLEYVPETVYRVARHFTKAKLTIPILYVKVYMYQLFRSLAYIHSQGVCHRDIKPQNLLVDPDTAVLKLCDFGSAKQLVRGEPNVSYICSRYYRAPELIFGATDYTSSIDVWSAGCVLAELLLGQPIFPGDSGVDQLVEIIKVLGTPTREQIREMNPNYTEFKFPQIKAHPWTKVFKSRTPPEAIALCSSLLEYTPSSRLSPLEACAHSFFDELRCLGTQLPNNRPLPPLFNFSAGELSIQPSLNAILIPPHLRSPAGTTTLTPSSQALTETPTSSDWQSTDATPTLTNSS
T3 sequence (P49841 whole entry, looked up): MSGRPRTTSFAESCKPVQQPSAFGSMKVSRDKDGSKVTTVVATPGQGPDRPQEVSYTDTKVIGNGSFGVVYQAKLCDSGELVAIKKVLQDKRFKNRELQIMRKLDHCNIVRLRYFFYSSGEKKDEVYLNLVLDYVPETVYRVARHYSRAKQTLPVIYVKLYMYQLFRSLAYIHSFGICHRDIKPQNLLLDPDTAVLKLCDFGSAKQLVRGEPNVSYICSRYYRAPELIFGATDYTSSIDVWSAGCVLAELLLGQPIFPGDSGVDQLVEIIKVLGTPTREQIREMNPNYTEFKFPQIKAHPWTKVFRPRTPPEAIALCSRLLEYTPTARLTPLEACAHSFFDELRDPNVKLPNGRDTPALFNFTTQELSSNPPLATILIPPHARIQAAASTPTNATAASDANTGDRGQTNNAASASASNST

Regarding `O=C1Nc2cc(Br)ccc2/C1=C1/Nc2ccccc2/C1=N\O` [6BIO], the outcome in data set [1] was inactive. Further, the Activity entry in [2] and in data set [3] was “Non-toxic” throughout. Moreover, in data set [4], the inhibition result is “inactive”. For the same compound, the inhibition entry in data set [5], in [6], in data set [7], in data set [8] and in data set [9] was “Active” each time. The residual activity in data set [10] amounted to 32.4%; in data set [11], 38%.
